Published values of several laboratories.
Each line is one published result; the experiments were not run side by side.
Target: Cannabinoid receptor 1 (CNR1, Homo sapiens, UniProt P21554)

`CCOC(=O)C(CC)(CCCSCCOCCOCCOCCOCCNC(=O)OC(C)(C)C)NC(=O)c1ccc(C2CC2)c(Cc2ccc(F)cc2)n1` (centres unmarked) gave a Ki of 731 nM (ligand displacement, radioligand; cell membranes).
For `Cc1c(C(=O)N2CCC(C(N)=O)(c3ccccc3)CC2)nn(-c2ccc(Cl)cc2Cl)c1-c1ccc(Cl)cc1`, the Kb was 0.4 nM (calcium signal, antagonist).
For `CCCCC/C=C\C/C=C\C/C=C\C/C=C\CCCC(=O)NCCCl`, the Ki was 0.74 nM (ligand displacement, radioligand; cell membranes).
With `CCCCCc1cc(O)c2c(c1)OC(C)(C)[C@@H]1CC=C(C)[C@H](O)[C@@H]21` the Ki was 31 nM (ligand displacement, radioligand; cell membranes).
With `CCOC(=O)C(CC)(CCCSCCOCCOCCOCCNC(=O)OC(C)(C)C)NC(=O)c1ccc(C2CC2)c(Cc2ccc(F)cc2)n1` (centres unmarked) the Ki was 589 nM (ligand displacement, radioligand; cell membranes).
With `CCCCCc1cc(O)c(C/C=C(\C)CCC=C(C)C)c(O)c1` the Ki was 3090 nM (ligand displacement, radioligand; cell membranes).
`O=C(c1ccc2c(c1)c1ccccc1n2CCN1CCOCC1)c1cc2ccccc2[nH]1` has a Ki of 1200 nM (ligand displacement, radioligand; cell membranes).
The Ki of `CCCc1cc(O)c2c(c1)OC(C)(C)c1ccc(C)cc1-2` is reported as 565 nM (ligand displacement, radioligand; cell membranes).
For `CC1(C)C(C(=O)c2cn(CCCCCF)c3ccccc23)C1(C)C`, the EC50 was 159 nM (GTPγS binding, agonist, radiometric; cell membranes).
`CCCc1cc(O)c2c(c1)OC(C)(C)[C@@H]1CCC(C)=C[C@@H]21` gave a Ki of 22 nM (ligand displacement, radioligand; cell membranes).
`CCOC(=O)C(CC)(CCCSCCOCCOCCNc1ccc([N+](=O)[O-])c2nonc12)NC(=O)c1ccc(C2CC2)c(Cc2ccc(F)cc2)n1` (racemic) has an EC50 of 600 nM (cAMP, agonist).
With `N#Cc1c(Oc2cccc(OS(=O)(=O)CCCC(F)(F)F)c2)cccc1C(F)(F)F` the EC50 was 519 nM (calcium signal, agonist).
`C=CCC(CC)(NC(=O)c1ccc(C2CC2)c(Cc2ccc(F)cc2)n1)C(=O)OCC` (centres unmarked) gave a Ki of 2.9 nM (ligand displacement, radioligand; cell membranes).
The Ki of `C/C(N)=N\C(=N/S(=O)(=O)c1ccc(C(F)(F)F)cc1)N1C[C@H](c2ccccc2)C(c2ccc(Cl)cc2)=N1` is reported as 1.2 nM (ligand displacement, radioligand).
